How the values were obtained:
[1] = system: Muscle tissue; assay: Biodistribution in muscle of Fischer 344 rat bearing rat 9L cells at 20 uCi, iv after 60 mins; assay type: ADME, organism-based; details: in vivo, 1 h
Method in brief: (§1)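 Male Fischer 344 rats (200–250 g) carrying intracranial 9L gliosarcoma (5×10^4 cells implanted stereotactically, 10–12 days growth), under ketamine:xylazine anaesthesia. About 20 μCi tracer in 0.5 mL sterile saline given via tail-vein catheter. Groups of 4–5 were killed by intracardiac KCl at 15 (NMeFAMP only), 30, 60 or 120 min. Tissues were weighed and gamma-counted, decay-corrected, and reported as %ID/g, mean ± SD.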

[2] = system: Heart; assay: Biodistribution in heart of Fischer 344 rat bearing rat 9L cells at 20 uCi, iv after 120 mins; assay type: ADME, organism-based; details: in vivo, 2 h; method in brief: as §1
[3] = system: Kidney; assay: Biodistribution in kidney of Fischer 344 rat bearing rat 9L cells at 20 uCi, iv after 15 mins; assay type: ADME, organism-based; details: in vivo, 0.25 h; method in brief: as §1
[4] = Ratio of drug level from tumor to brain of Fischer 344 rat bearing rat 9L cells at 20 uCi, iv after 60 mins; details: in vivo, 1 h
[5] = system: Liver; assay: Biodistribution in liver of Fischer 344 rat bearing rat 9L cells at 20 uCi, iv after 30 mins; assay type: ADME, organism-based; details: in vivo, 0.5 h; method in brief: as §1
[6] = Biodistribution in testis of Fischer 344 rat bearing rat 9L cells at 20 uCi, iv after 120 mins; assay type: ADME, organism-based; details: in vivo, 2 h; method in brief: as §1
[7] = system: Brain; assay: Biodistribution in brain of Fischer 344 rat bearing rat 9L cells at 20 uCi, iv after 15 mins; assay type: ADME, organism-based; details: in vivo, 0.25 h; method in brief: as §1
[8] = system: Kidney; assay: Biodistribution in kidney of Fischer 344 rat bearing rat 9L cells at 20 uCi, iv after 60 mins; assay type: ADME, organism-based; details: in vivo, 1 h; method in brief: as §1
[9] = system: Blood; assay: Biodistribution in blood of Fischer 344 rat bearing rat 9L cells at 20 uCi, iv after 120 mins; assay type: ADME, organism-based; details: in vivo, 2 h; method in brief: as §1
[10] = system: Liver; assay: Biodistribution in liver of Fischer 344 rat bearing rat 9L cells at 20 uCi, iv after 120 mins; assay type: ADME, organism-based; details: in vivo, 2 h; method in brief: as §1
[11] = system: Brain; assay: Biodistribution in brain of Fischer 344 rat bearing rat 9L cells at 20 uCi, iv after 15 mins; details: in vivo
[12] = system: Blood; assay: Biodistribution in blood of Fischer 344 rat bearing rat 9L cells at 20 uCi, iv after 60 mins; assay type: ADME, organism-based; details: in vivo, 1 h; method in brief: as §1
[13] = system: Kidney; assay: Biodistribution in kidney of Fischer 344 rat bearing rat 9L cells at 20 uCi, iv after 120 mins; assay type: ADME, organism-based; details: in vivo, 2 h; method in brief: as §1
[14] = system: Pancreas; assay: Biodistribution in pancreas of Fischer 344 rat bearing rat 9L cells at 20 uCi, iv after 120 mins; assay type: ADME, organism-based; details: in vivo, 2 h; method in brief: as §1
[15] = system: Bone; assay: Biodistribution in bone of Fischer 344 rat bearing rat 9L cells at 20 uCi, iv after 120 mins; assay type: ADME, organism-based, Bone element; details: in vivo, 2 h; method in brief: as §1
[16] = system: Lung; assay: Biodistribution in lung of Fischer 344 rat bearing rat 9L cells at 20 uCi, iv after 30 mins; assay type: ADME, organism-based; details: in vivo, 0.5 h; method in brief: as §1
[17] = system: Bone; assay: Biodistribution in bone of Fischer 344 rat bearing rat 9L cells at 20 uCi, iv after 30 mins; assay type: ADME, organism-based, Bone element; details: in vivo, 0.5 h; method in brief: as §1
[18] = Biodistribution in testis of Fischer 344 rat bearing rat 9L cells at 20 uCi, iv after 15 mins; assay type: ADME, organism-based; details: in vivo, 0.25 h; method in brief: as §1
[19] = system: Spleen; assay: Biodistribution in spleen of Fischer 344 rat bearing rat 9L cells at 20 uCi, iv after 30 mins; assay type: ADME, organism-based; details: in vivo, 0.5 h; method in brief: as §1
[20] = system: Blood; assay: Biodistribution in blood of Fischer 344 rat bearing rat 9L cells at 20 uCi, iv after 30 mins; assay type: ADME, organism-based; details: in vivo, 0.5 h; method in brief: as §1
[21] = system: Bone; assay: Biodistribution in bone of Fischer 344 rat bearing rat 9L cells at 20 uCi, iv after 60 mins; assay type: ADME, organism-based, Bone element; details: in vivo, 1 h; method in brief: as §1
[22] = system: Bone; assay: Biodistribution in bone of Fischer 344 rat bearing rat 9L cells at 20 uCi, iv after 15 mins; assay type: ADME, organism-based, Bone element; details: in vivo, 0.25 h; method in brief: as §1
[23] = system: Muscle tissue; assay: Biodistribution in muscle of Fischer 344 rat bearing rat 9L cells at 20 uCi, iv after 120 mins; assay type: ADME, organism-based; details: in vivo, 2 h; method in brief: as §1
[24] = system: Pancreas; assay: Biodistribution in pancreas of Fischer 344 rat bearing rat 9L cells at 20 uCi, iv after 30 mins; assay type: ADME, organism-based; details: in vivo, 0.5 h; method in brief: as §1
[25] = system: Kidney; assay: Biodistribution in kidney of Fischer 344 rat bearing rat 9L cells at 20 uCi, iv after 30 mins; assay type: ADME, organism-based; details: in vivo, 0.5 h; method in brief: as §1
[26] = system: Lung; assay: Biodistribution in lung of Fischer 344 rat bearing rat 9L cells at 20 uCi, iv after 60 mins; assay type: ADME, organism-based; details: in vivo, 1 h; method in brief: as §1
[27] = system: Heart; assay: Biodistribution in heart of Fischer 344 rat bearing rat 9L cells at 20 uCi, iv after 30 mins; assay type: ADME, organism-based; details: in vivo, 0.5 h; method in brief: as §1
[28] = system: Muscle tissue; assay: Biodistribution in muscle of Fischer 344 rat bearing rat 9L cells at 20 uCi, iv after 30 mins; assay type: ADME, organism-based; details: in vivo, 0.5 h; method in brief: as §1
[29] = system: Spleen; assay: Biodistribution in spleen of Fischer 344 rat bearing rat 9L cells at 20 uCi, iv after 120 mins; assay type: ADME, organism-based; details: in vivo, 2 h; method in brief: as §1
[30] = system: Heart; assay: Biodistribution in heart of Fischer 344 rat bearing rat 9L cells at 20 uCi, iv after 15 mins; assay type: ADME, organism-based; details: in vivo, 0.25 h; method in brief: as §1
[31] = Ratio of drug level from tumor to brain of Fischer 344 rat bearing rat 9L cells at 20 uCi, iv after 120 mins; assay type: ADME, organism-based; details: in vivo, 2 h
[32] = system: Blood; assay: Biodistribution in blood of Fischer 344 rat bearing rat 9L cells at 20 uCi, iv after 15 mins; assay type: ADME, organism-based; details: in vivo, 0.25 h; method in brief: as §1
[33] = system: Pancreas; assay: Biodistribution in pancreas of Fischer 344 rat bearing rat 9L cells at 20 uCi, iv after 15 mins; assay type: ADME, organism-based; details: in vivo, 0.25 h; method in brief: as §1
[34] = system: Liver; assay: Biodistribution in liver of Fischer 344 rat bearing rat 9L cells at 20 uCi, iv after 15 mins; assay type: ADME, organism-based; details: in vivo, 0.25 h; method in brief: as §1
[35] = Biodistribution in testis of Fischer 344 rat bearing rat 9L cells at 20 uCi, iv after 60 mins; assay type: ADME, organism-based; details: in vivo, 1 h; method in brief: as §1
[36] = system: Brain; assay: Biodistribution in brain of Fischer 344 rat bearing rat 9L cells at 20 uCi, iv after 30 mins; assay type: ADME, organism-based; details: in vivo, 0.5 h; method in brief: as §1
[37] = system: Muscle tissue; assay: Biodistribution in muscle of Fischer 344 rat bearing rat 9L cells at 20 uCi, iv after 15 mins; assay type: ADME, organism-based; details: in vivo, 0.25 h; method in brief: as §1
[38] = system: Lung; assay: Biodistribution in lung of Fischer 344 rat bearing rat 9L cells at 20 uCi, iv after 15 mins; assay type: ADME, organism-based; details: in vivo, 0.25 h; method in brief: as §1
[39] = system: Pancreas; assay: Biodistribution in pancreas of Fischer 344 rat bearing rat 9L cells at 20 uCi, iv after 60 mins; assay type: ADME, organism-based; details: in vivo, 1 h; method in brief: as §1
[40] = Biodistribution in testis of Fischer 344 rat bearing rat 9L cells at 20 uCi, iv after 30 mins; assay type: ADME, organism-based; details: in vivo, 0.5 h; method in brief: as §1
[41] = system: Brain; assay: Biodistribution in brain of Fischer 344 rat bearing rat 9L cells at 20 uCi, iv after 30 mins; details: in vivo, 0.5 h
[42] = rat, in vivo, iv, 1 h
[43] = rat, in vivo, iv, 1 h; remark: listed apart in the source
[44] = system: Liver; assay: Biodistribution in liver of Fischer 344 rat bearing rat 9L cells at 20 uCi, iv after 60 mins; assay type: ADME, organism-based; details: in vivo, 1 h; method in brief: as §1
[45] = system: Lung; assay: Biodistribution in lung of Fischer 344 rat bearing rat 9L cells at 20 uCi, iv after 120 mins; assay type: ADME, organism-based; details: in vivo, 2 h; method in brief: as §1
[46] = system: Spleen; assay: Biodistribution in spleen of Fischer 344 rat bearing rat 9L cells at 20 uCi, iv after 60 mins; assay type: ADME, organism-based; details: in vivo, 1 h; method in brief: as §1
[47] = system: Spleen; assay: Biodistribution in spleen of Fischer 344 rat bearing rat 9L cells at 20 uCi, iv after 15 mins; assay type: ADME, organism-based; details: in vivo, 0.25 h; method in brief: as §1
[48] = Biodistribution in tumor of Fischer 344 rat bearing rat 9L cells at 20 uCi, iv after 30 mins; assay type: ADME, organism-based, Neoplasm; details: in vivo, 0.5 h; method in brief: as §1
[49] = system: Heart; assay: Biodistribution in heart of Fischer 344 rat bearing rat 9L cells at 20 uCi, iv after 60 mins; assay type: ADME, organism-based; details: in vivo, 1 h; method in brief: as §1

In the case of `CN[C@@](C)(C[18F])C(=O)O.Cl`, the Drug uptake [1] is reported as 0.2 % ID/g, the Drug uptake [2] is reported as 0.22 % ID/g and the Drug uptake [3] is reported as 9.22 % ID/g. It also gave a Ratio [4] of 58.2, a Drug uptake [5] of 0.61 % ID/g and a Drug uptake [6] of 0.16 % ID/g. It also gave a Drug uptake [7] of 0.06 % ID/g, a Drug uptake [8] of 4.44 % ID/g and a Drug uptake [9] of 0.14 % ID/g. For the same compound, the Drug uptake [10] was 0.4 % ID/g, the Ratio [11] was 25 and the Drug uptake [12] was 0.24 % ID/g. For the same compound, the Drug uptake [13] was 2.45 % ID/g, the Drug uptake [14] was 3.39 % ID/g and the Drug uptake [15] was 0.44 % ID/g. For the same compound, the Drug uptake [16] was 0.36 % ID/g, the Drug uptake [17] was 0.48 % ID/g and the Drug uptake [18] was 0.19 % ID/g. For the same compound, the Drug uptake [19] was 0.63 % ID/g, the Drug uptake [20] was 0.32 % ID/g and the Drug uptake [21] was 0.51 % ID/g. It also gave a Drug uptake [22] of 0.51 % ID/g, a Drug uptake [23] of 0.22 % ID/g and a Drug uptake [24] of 2.72 % ID/g. The Drug uptake [25] was 8.91 % ID/g, the Drug uptake [26] was 0.38 % ID/g and the Drug uptake [27] was 0.23 % ID/g. The Drug uptake [28] was 0.23 % ID/g, the Drug uptake [29] was 0.62 % ID/g and the Drug uptake [30] was 0.55 % ID/g. For the same compound, the Ratio [31] was 115.4, the Drug uptake [32] was 0.41 % ID/g and the Drug uptake [33] was 2.25 % ID/g. The Drug uptake [34] was 0.6 % ID/g, the Drug uptake [35] was 0.15 % ID/g and the Drug uptake [36] was 0.04 % ID/g. It also gave a Drug uptake [37] of 0.27 % ID/g, a Drug uptake [38] of 0.79 % ID/g and a Drug uptake [39] of 3.41 % ID/g. It also gave a Drug uptake [40] of 0.15 % ID/g, a Drug uptake [41] of 0.04 % ID/g and a Drug uptake [42] of 2.64 % ID/g. It also gave a Drug uptake [43] of 0.05 % ID/g, a Drug uptake [44] of 0.52 % ID/g and a Drug uptake [45] of 0.25 % ID/g. The Drug uptake [46] was 0.59 % ID/g, the Drug uptake [47] was 0.57 % ID/g and the Ratio [48] was 53.2. The Drug uptake [49] was 0.24 % ID/g.

From ChEMBL document CHEMBL1154842, “Synthesis, radiolabeling, and biological evaluation of (R)- and (S)-2-amino-3-[(18)F]fluoro-2-methylpropanoic acid (FAMP) and (R)- and (S)-3-[(18)F]fluoro-2-methyl-2-N-(methylamino)propanoic acid (NMeFAMP) as potential PET radioligands for imaging brain tumors” (J Med Chem, 2010)
